According to ChEMBL document CHEMBL1146122, “Neuropeptide Y (NPY) Y4 receptor selective agonists based on NPY(32-36): development of an anorectic Y4 receptor selective agonist with picomolar affinity” (J Med Chem, 2006):
Positions of bridges follow the written chain, without caps; N, C: chain ends. Non-standard residues stand in square brackets, D forms with d. Residues, ends and D or L forms follow the SMILES beside them. Chains are numbered I, II in the order given. Nva = CCC[C@H](N)C(=O)O

Legend:
[1] = Displacement of […] from rat-human hybrid NPY5 receptor expressed in CHO cells; assay type: cell-based
Method in brief: (§1)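 Competition binding on membranes (5-10 µg protein) from CHO cells stably expressing human Y1, Y2 or rat-human hybrid Y5 receptors. Radioligand 0.2 nM 125I-PYY, incubated with a range of peptide concentrations in 50 mM HEPES pH 7.3, 0.1% BSA, 2.5 mM CaCl2 and 1 mM MgCl2 for 90 min at room temperature. Bound ligand separated on PEI-treated glass fibre filters, washed with PBS and γ-counted. 1 µM NPY defined nonspecific binding. Duplicate points, three experiments, nonlinear regression.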

[2] = molecular target: T1, Neuropeptide Y receptor type 4 (Homo sapiens, UniProt P50391); assay: Displacement of [125I]hPP from human NPY4 receptor expressed in CHO cells; assay type: cell-based
Method in brief: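 Y4 binding used membranes from CHO cells stably expressing cloned human Y4, with 125I-PP as radioligand. Competing peptides were tested over a range of concentrations in 50 mM HEPES pH 7.3, 0.1% BSA, 2.5 mM CaCl2 and 1 mM MgCl2 for 90 min at room temperature. Separation was by filtration and γ-counting. Nonspecific binding was taken with 1 µM PP. Duplicate points, three experiments, nonlinear regression.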

[3] = molecular target: T1, Neuropeptide Y receptor type 4; assay: Agonist activity at human NPY4 receptor in CHO cells by inhibition of forskolin-stimulated cAMP synthesis
[4] = molecular target: T2, Neuropeptide Y receptor type 2 (Homo sapiens, UniProt P49146); assay: Displacement of […] from human NPY2 receptor expressed in CHO cells; assay type: cell-based; method in brief: as §1
T2 sequence (P49146 whole entry): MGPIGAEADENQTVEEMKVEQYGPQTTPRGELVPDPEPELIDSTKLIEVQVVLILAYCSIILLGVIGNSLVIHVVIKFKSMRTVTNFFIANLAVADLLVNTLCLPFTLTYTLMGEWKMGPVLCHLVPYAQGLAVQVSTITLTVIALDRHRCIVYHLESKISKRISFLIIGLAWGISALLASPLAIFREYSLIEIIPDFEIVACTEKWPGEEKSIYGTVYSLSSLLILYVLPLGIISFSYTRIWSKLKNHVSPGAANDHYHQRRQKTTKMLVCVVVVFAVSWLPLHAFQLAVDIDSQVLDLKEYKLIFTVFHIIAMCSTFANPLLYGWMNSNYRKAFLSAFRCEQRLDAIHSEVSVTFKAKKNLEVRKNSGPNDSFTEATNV

[5] = molecular target: T3, Neuropeptide Y receptor type 1 (Homo sapiens, UniProt P25929); assay: Displacement of […] from human NPY1 receptor expressed in CHO cells; assay type: cell-based; method in brief: as §1
T3 sequence (P25929 whole entry): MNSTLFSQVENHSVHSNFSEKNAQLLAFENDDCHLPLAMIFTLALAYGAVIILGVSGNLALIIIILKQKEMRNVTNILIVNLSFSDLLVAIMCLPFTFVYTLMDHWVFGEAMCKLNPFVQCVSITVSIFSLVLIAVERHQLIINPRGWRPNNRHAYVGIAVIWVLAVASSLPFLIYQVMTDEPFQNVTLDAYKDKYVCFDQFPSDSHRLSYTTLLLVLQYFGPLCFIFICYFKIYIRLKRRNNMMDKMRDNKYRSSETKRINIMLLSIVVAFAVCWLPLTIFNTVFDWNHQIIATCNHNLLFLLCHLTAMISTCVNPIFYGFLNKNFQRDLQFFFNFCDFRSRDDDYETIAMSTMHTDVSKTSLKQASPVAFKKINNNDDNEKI

[6] = molecular target: T3, Neuropeptide Y receptor type 1; assay: Agonist activity at human NPY1 receptor in CHO cells by inhibition of forskolin-stimulated cAMP synthesis; assay type: functional, cell-based
[7] = organism: Homo sapiens; assay: Selectivity for human NPY4 over NPY1 receptor
[8] = Selectivity for human NPY4 over rat-human hybrid NPY5 receptor
[9] = organism: Homo sapiens; assay: Selectivity for human NPY4 over NPY2 receptor
[10] = molecular target: T4, Neuropeptide Y receptor type 1 (Homo sapiens) (UniProt P25929); assay: Antagonist activity against human NPY1 receptor in CHO cells by inhibition of forskolin-stimulated cAMP synthesis; assay type: functional, cell-based
T4 sequence (whole entry): T3 sequence (P25929 whole entry)

T1 sequence (P50391 whole entry): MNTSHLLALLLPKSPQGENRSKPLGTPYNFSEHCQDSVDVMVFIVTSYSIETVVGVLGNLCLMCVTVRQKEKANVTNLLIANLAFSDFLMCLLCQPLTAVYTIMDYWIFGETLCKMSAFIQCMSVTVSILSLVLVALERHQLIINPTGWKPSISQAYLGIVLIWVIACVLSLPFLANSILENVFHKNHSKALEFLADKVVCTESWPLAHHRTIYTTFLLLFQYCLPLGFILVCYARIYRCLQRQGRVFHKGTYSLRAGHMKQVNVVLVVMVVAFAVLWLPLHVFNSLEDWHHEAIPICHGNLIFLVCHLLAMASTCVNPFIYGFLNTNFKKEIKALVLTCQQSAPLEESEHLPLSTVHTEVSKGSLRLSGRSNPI

CC(C)C[C@H](NC(=O)[C@H](CCCN=C(N)N)NC(=O)[C@H](Cc1ccc(O)cc1)NC(=O)[C@@H](N)CCCC[C@H](N)C(=O)N[C@@H](Cc1ccc(O)cc1)C(=O)N[C@@H](CCCN=C(N)N)C(=O)N[C@@H](CC(C)C)C(=O)N[C@@H](CCCN=C(N)N)C(=O)N[C@@H](Cc1ccc(O)cc1)C(N)=O)C(=O)N[C@@H](CCCN=C(N)N)C(=O)N[C@@H](Cc1ccc(O)cc1)C(N)=O
Ki [1]: > 1000 nM
Ki [2]: 0.05 nM
EC50 [3]: 14.8 nM
Ki [4]: 890 nM
Ki [5]: 7.5 nM
EC50 [6]: 240 nM

CCC[C@H](NC(=O)[C@H](CCCN=C(N)N)NC(=O)[C@H](Cc1c[nH]c2ccccc12)NC(=O)[C@@H](N)CC[C@H](N)C(=O)N[C@@H](Cc1c[nH]c2ccccc12)C(=O)N[C@@H](CCCN=C(N)N)C(=O)N[C@@H](CCC)C(=O)N[C@@H](CCCN=C(N)N)C(=O)N[C@@H](Cc1ccc(O)cc1)C(N)=O)C(=O)N[C@@H](CCCN=C(N)N)C(=O)N[C@@H](Cc1ccc(O)cc1)C(N)=O
Selectivity ratio [7]: 34
Ki [1]: 330 nM
Selectivity ratio [8]: 78
Selectivity ratio [9]: 85
Ki [2]: 4.2 nM
EC50 [3]: 460 nM
Ki [4]: 360 nM
Ki [5]: 140 nM

CCC[C@H](NC(=O)[C@H](CCCN=C(N)N)NC(=O)[C@H](Cc1c[nH]c2ccccc12)NC(=O)[C@H](Cc1ccc(O)cc1)NC(=O)[C@H](CCCN=C(N)N)NC(=O)[C@H](CCC)NC(=O)[C@H](CCCN=C(N)N)NC(=O)[C@@H](N)Cc1c[nH]c2ccccc12)C(=O)N[C@@H](CCCN=C(N)N)C(=O)N[C@@H](Cc1ccc(O)cc1)C(N)=O (H-WR[Nva]RYWR[Nva]RY-NH2)
Selectivity ratio [7]: 50
Ki [1]: 250 nM
Selectivity ratio [8]: 50
Selectivity ratio [9]: 200
Ki [2]: 5.3 nM
EC50 [3]: 290 nM
Ki [4]: 1050 nM
Ki [5]: 220 nM
Kb [10]: 320 nM

CCC[C@H](NC(=O)[C@H](CCCN=C(N)N)NC(=O)[C@H](Cc1c[nH]c2ccccc12)NC(=O)[C@@H](N)CSSC[C@H](N)C(=O)N[C@@H](Cc1c[nH]c2ccccc12)C(=O)N[C@@H](CCCN=C(N)N)C(=O)N[C@@H](CCC)C(=O)N[C@@H](CCCN=C(N)N)C(=O)N[C@@H](Cc1ccc(O)cc1)C(N)=O)C(=O)N[C@@H](CCCN=C(N)N)C(=O)N[C@@H](Cc1ccc(O)cc1)C(N)=O (I: H-CWR[Nva]RY-NH2 / II: H-CWR[Nva]RY-NH2; disulfide I:1-II:1)
Selectivity ratio [7]: 10
Ki [1]: 770 nM
Selectivity ratio [8]: 30
Selectivity ratio [9]: 110
Kb [10]: 1730 nM

CCC[C@H](NC(=O)[C@H](CCCNC(=N)N)NC(=O)[C@H](Cc1c[nH]c2ccccc12)NC(=O)[C@@H](N)CSSC[C@H](N)C(=O)N[C@@H](Cc1c[nH]c2ccccc12)C(=O)N[C@@H](CCCNC(=N)N)C(=O)N[C@@H](CCC)C(=O)N[C@@H](CCCNC(=N)N)C(=O)N[C@@H](Cc1ccc(O)cc1)C(N)=O)C(=O)N[C@@H](CCCNC(=N)N)C(=O)N[C@@H](Cc1ccc(O)cc1)C(N)=O (I: H-CWR[Nva]RY-NH2 / II: H-CWR[Nva]RY-NH2; disulfide I:1-II:1)
Ki [2]: 30 nM
EC50 [3]: 570 nM
Ki [4]: > 3000 nM
Ki [5]: 340 nM

CCC[C@H](NC(=O)[C@H](CCCN=C(N)N)NC(=O)[C@H](Cc1c[nH]c2ccccc12)NC(=O)[C@@H](N)CCC[C@H](N)C(=O)N[C@@H](Cc1c[nH]c2ccccc12)C(=O)N[C@@H](CCCN=C(N)N)C(=O)N[C@@H](CCC)C(=O)N[C@@H](CCCN=C(N)N)C(=O)N[C@@H](Cc1ccc(O)cc1)C(N)=O)C(=O)N[C@@H](CCCN=C(N)N)C(=O)N[C@@H](Cc1ccc(O)cc1)C(N)=O (stereo in doubt; 2A) [listing 1 of 2 here]
Ki [1]: 2160 nM
Ki [2]: 4.3 nM
EC50 [3]: 200 nM
Ki [4]: 310 nM
Ki [5]: 120 nM

CCC[C@H](NC(=O)[C@H](CCCN=C(N)N)NC(=O)[C@H](Cc1c[nH]c2ccccc12)NC(=O)[C@@H](N)CCC[C@H](N)C(=O)N[C@@H](Cc1c[nH]c2ccccc12)C(=O)N[C@@H](CCCN=C(N)N)C(=O)N[C@@H](CCC)C(=O)N[C@@H](CCCN=C(N)N)C(=O)N[C@@H](Cc1ccc(O)cc1)C(N)=O)C(=O)N[C@@H](CCCN=C(N)N)C(=O)N[C@@H](Cc1ccc(O)cc1)C(N)=O (stereo in doubt; 2A) [listing 2 of 2 here]
Selectivity ratio [7]: 30
Selectivity ratio [8]: 500
Selectivity ratio [9]: 70

CCC[C@H](NC(=O)[C@H](CCCN=C(N)N)NC(=O)[C@H](Cc1c[nH]c2ccccc12)NC(=O)[C@@H](N)CCC[C@H](N)C(=O)N[C@@H](Cc1c[nH]c2ccccc12)C(=O)N[C@@H](CCCN=C(N)N)C(=O)N[C@@H](CCC)C(=O)N[C@@H](CCCN=C(N)N)C(=O)N[C@@H](Cc1ccc(O)cc1)C(N)=O)C(=O)N[C@@H](CCCN=C(N)N)C(=O)N[C@@H](Cc1ccc(O)cc1)C(N)=O (stereo in doubt; 2B) [listing 1 of 2 here]
Ki [1]: 2280 nM
Ki [2]: 4.1 nM
EC50 [3]: 220 nM
Ki [4]: 260 nM
Ki [5]: 140 nM

CCC[C@H](NC(=O)[C@H](CCCN=C(N)N)NC(=O)[C@H](Cc1c[nH]c2ccccc12)NC(=O)[C@@H](N)CCC[C@H](N)C(=O)N[C@@H](Cc1c[nH]c2ccccc12)C(=O)N[C@@H](CCCN=C(N)N)C(=O)N[C@@H](CCC)C(=O)N[C@@H](CCCN=C(N)N)C(=O)N[C@@H](Cc1ccc(O)cc1)C(N)=O)C(=O)N[C@@H](CCCN=C(N)N)C(=O)N[C@@H](Cc1ccc(O)cc1)C(N)=O (stereo in doubt; 2B) [listing 2 of 2 here]
Selectivity ratio [7]: 40
Selectivity ratio [8]: 550
Selectivity ratio [9]: 60

CCC[C@H](NC(=O)[C@H](CCCN=C(N)N)NC(=O)[C@H](Cc1c[nH]c2ccccc12)NC(=O)[C@@H](N)CCCC[C@H](N)C(=O)N[C@@H](Cc1c[nH]c2ccccc12)C(=O)N[C@@H](CCCN=C(N)N)C(=O)N[C@@H](CCC)C(=O)N[C@@H](CCCN=C(N)N)C(=O)N[C@@H](Cc1ccc(O)cc1)C(N)=O)C(=O)N[C@@H](CCCN=C(N)N)C(=O)N[C@@H](Cc1ccc(O)cc1)C(N)=O (stereo in doubt; 4A) [listing 1 of 2 here]
Ki [1]: 120 nM
Ki [2]: 4.1 nM
EC50 [3]: 430 nM
Ki [4]: 390 nM
Ki [5]: 90 nM

CCC[C@H](NC(=O)[C@H](CCCN=C(N)N)NC(=O)[C@H](Cc1c[nH]c2ccccc12)NC(=O)[C@@H](N)CCCC[C@H](N)C(=O)N[C@@H](Cc1c[nH]c2ccccc12)C(=O)N[C@@H](CCCN=C(N)N)C(=O)N[C@@H](CCC)C(=O)N[C@@H](CCCN=C(N)N)C(=O)N[C@@H](Cc1ccc(O)cc1)C(N)=O)C(=O)N[C@@H](CCCN=C(N)N)C(=O)N[C@@H](Cc1ccc(O)cc1)C(N)=O (stereo in doubt; 4A) [listing 2 of 2 here]
Selectivity ratio [7]: 20
Selectivity ratio [8]: 30
Selectivity ratio [9]: 100

CCC[C@H](NC(=O)[C@H](CCCN=C(N)N)NC(=O)[C@H](Cc1c[nH]c2ccccc12)NC(=O)[C@@H](N)CCCC[C@H](N)C(=O)N[C@@H](Cc1c[nH]c2ccccc12)C(=O)N[C@@H](CCCN=C(N)N)C(=O)N[C@@H](CCC)C(=O)N[C@@H](CCCN=C(N)N)C(=O)N[C@@H](Cc1ccc(O)cc1)C(N)=O)C(=O)N[C@@H](CCCN=C(N)N)C(=O)N[C@@H](Cc1ccc(O)cc1)C(N)=O (stereo in doubt; 4B) [listing 1 of 2 here]
Ki [1]: 280 nM
Ki [2]: 2 nM
EC50 [3]: 370 nM
Ki [4]: 530 nM
Ki [5]: 80 nM
EC50 [6]: 1410 nM

CCC[C@H](NC(=O)[C@H](CCCN=C(N)N)NC(=O)[C@H](Cc1c[nH]c2ccccc12)NC(=O)[C@@H](N)CCCC[C@H](N)C(=O)N[C@@H](Cc1c[nH]c2ccccc12)C(=O)N[C@@H](CCCN=C(N)N)C(=O)N[C@@H](CCC)C(=O)N[C@@H](CCCN=C(N)N)C(=O)N[C@@H](Cc1ccc(O)cc1)C(N)=O)C(=O)N[C@@H](CCCN=C(N)N)C(=O)N[C@@H](Cc1ccc(O)cc1)C(N)=O (stereo in doubt; 4B) [listing 2 of 2 here]
Selectivity ratio [7]: 40
Selectivity ratio [8]: 140
Selectivity ratio [9]: 270
